Laboratory results: ChEMBL document CHEMBL1140839, “Carbamate-appended N-alkylsulfonamides as inhibitors of gamma-secretase” (Bioorg Med Chem Lett, 2008)
Calls of active or inactive are those of the source. The calls are words filed in the database; no cut-off is given here.

Key:
Gamma-secretase = test: Inhibition of gamma secretase in human H4 cells assessed as reduction in amyloid beta40 level by ELISA; type: cell-based
Method in brief: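 Cells were plated and allowed to attach, then the medium was replaced with Ultraculture containing compound at 1% final DMSO. After overnight incubation, Aβ40 in the conditioned medium was measured by sandwich ELISA (C-terminal Aβ40-specific capture antibody, HRP-labelled N-terminal Aβ antibody for detection). IC50 values are means of two experiments, each with 12 concentrations; intra-assay variance was <10%.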

[1] = Drug level in Tg2576 mouse plasma at 200 umol/kg, po after 3 hrs; type: ADME, organism-based; conditions: read-out: Drug uptake
Method in brief: (§1)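 Tg2576 (βAPP-Swedish) transgenic mice received one oral dose of 200 μmol/kg. Plasma and brain drug concentrations (nM) were measured 3 h after dosing and reported as mean ± error.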

Mus musculus = test: Reduction in amyloid beta level in Tg2576 mouse brain at 200 umol/kg, po after 3 hrs; type: functional; parameters: scale not given: the % may be the effect or the level left
Method in brief: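 Tg2576 (βAPP-Swedish) transgenic mice received one oral dose of 200 μmol/kg. Brain Aβ was measured 3 h later and expressed as % reduction.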

[2] = Drug level in Tg2576 mouse brain at 200 umol/kg, po after 3 hrs; type: ADME, organism-based; conditions: read-out: Drug uptake; method in brief: as §1

IC50 (Gamma-secretase) [nM] | SMILES | further results
12 | C[C@H](COC(=O)NC(C)(C)C)N(c1cc(Cl)ccc1CO)S(=O)(=O)c1ccc(Cl)cc1 | 
5.6 | C[C@H](COC(=O)NC1CCCCC1)N(c1cc(Cl)ccc1CO)S(=O)(=O)c1ccc(Cl)cc1 | 
10 | CCNC(=O)OC[C@@H](C)N(c1cc(Cl)ccc1CO)S(=O)(=O)c1ccc(Cl)cc1 | 
15 | CCC(C)NC(=O)OC[C@@H](C)N(c1cc(Cl)ccc1CO)S(=O)(=O)c1ccc(Cl)cc1 (stereo partly drawn) | 
0.06 | CCN(CCCn1ccnc1)C(=O)OC[C@@H](C)N(c1cc(Cl)ccc1CO)S(=O)(=O)c1ccc(Cl)cc1 | concentration at 3 h [1]: 0.73 µM; Activity (Mus musculus): 15%; concentration at 3 h [2]: 0.227 µM
15 | CNC(=O)OC[C@@H](C)N(c1cc(Cl)ccc1CO)S(=O)(=O)c1ccc(Cl)cc1 | 
10 | CCCNC(=O)OC[C@@H](C)N(c1cc(Cl)ccc1CO)S(=O)(=O)c1ccc(Cl)cc1 | 
18 | CCN(CC)C(=O)OC[C@@H](C)N(c1cc(Cl)ccc1CO)S(=O)(=O)c1ccc(Cl)cc1 | 
2.1 | C[C@H](COC(=O)NCCCn1ncnn1)N(c1cc(Cl)ccc1CO)S(=O)(=O)c1ccc(Cl)cc1 | 
4 | C[C@H](CCOC(=O)NCCn1ccnc1)N(c1cc(Cl)ccc1CO)S(=O)(=O)c1ccc(Cl)cc1 | 
0.41 | C[C@H](COC(=O)NCCCn1ccnc1)N(c1cc(Cl)ccc1Cl)S(=O)(=O)c1ccc(Cl)cc1 | 
0.27 | CCN(CCCn1ccnc1)C(=O)OC[C@@H](C)N(c1cc(Cl)ccc1Cl)S(=O)(=O)c1ccc(Cl)cc1 | concentration at 3 h [1]: 98.9 µM; Activity (Mus musculus): 50%; concentration at 3 h [2]: 41.2 µM
2.3 | C[C@H](COC(=O)NCCCn1ccnc1)N(c1cc(Cl)ccc1CO)S(=O)(=O)c1ccc(Cl)cc1 | 
1.8 | C[C@H](COC(=O)N1CCCC1)N(c1cc(Cl)ccc1CO)S(=O)(=O)c1ccc(Cl)cc1 | 
1.2 | C[C@H](COC(=O)NCCCn1ccnc1)N(c1cc(F)ccc1F)S(=O)(=O)c1ccc(Cl)cc1 | 
12 | CC(C)NC(=O)OC[C@@H](C)N(c1cc(Cl)ccc1CO)S(=O)(=O)c1ccc(Cl)cc1 | 
0.93 | C[C@H](COC(=O)NCCn1ccnc1)N(c1cc(Cl)ccc1CO)S(=O)(=O)c1ccc(Cl)cc1 | 
 | C[C@H](CCCN(C)S(C)(=O)=O)N(c1cc(Cl)ccc1CO)S(=O)(=O)c1ccc(Cl)cc1 | Activity (Mus musculus): 27%
0.48 | C[C@H](COC(=O)N(C)CCCn1ccnc1)N(c1cc(Cl)ccc1Cl)S(=O)(=O)c1ccc(Cl)cc1 | 
 | C[C@H](CCCn1cnnn1)N(c1cc(Cl)ccc1CO)S(=O)(=O)c1ccc(Cl)cc1 | Activity (Mus musculus): 41%
19 | CC(C)N(CCCn1ccnc1)C(=O)OC[C@@H](C)N(c1cc(Cl)ccc1CO)S(=O)(=O)c1ccc(Cl)cc1 | 
0.06 | C[C@H](COC(=O)N(CCCn1ccnc1)CC1CC1)N(c1cc(Cl)ccc1CO)S(=O)(=O)c1ccc(Cl)cc1 | concentration at 3 h [1]: 6.83 µM; Activity (Mus musculus): inactive; concentration at 3 h [2]: 0.859 µM
7.7 | C[C@H](CCOC(=O)NCCCn1ccnc1)N(c1cc(Cl)ccc1CO)S(=O)(=O)c1ccc(Cl)cc1 | 
0.66 | C[C@H](COC(=O)NCCCn1ccnc1)N(c1cc(Cl)ccc1F)S(=O)(=O)c1ccc(Cl)cc1 | 
